Measurements from ChEMBL document CHEMBL1125805, “Cholecystokinin antagonists: (R)-tryptophan-based hybrid antagonists of high affinity and selectivity for CCK-A receptors” (J Med Chem, 1991).

Tests used:
[1] = target: T1, Cholecystokinin receptor type A (Cavia porcellus, UniProt Q63931); assay: Inhibition of [125I]Bolton-Hunter CCK-8 binding to cholecystokinin type A receptor in guinea pig pancreatic membranes.; format: cell membranes
T1 sequence (Q63931 whole entry): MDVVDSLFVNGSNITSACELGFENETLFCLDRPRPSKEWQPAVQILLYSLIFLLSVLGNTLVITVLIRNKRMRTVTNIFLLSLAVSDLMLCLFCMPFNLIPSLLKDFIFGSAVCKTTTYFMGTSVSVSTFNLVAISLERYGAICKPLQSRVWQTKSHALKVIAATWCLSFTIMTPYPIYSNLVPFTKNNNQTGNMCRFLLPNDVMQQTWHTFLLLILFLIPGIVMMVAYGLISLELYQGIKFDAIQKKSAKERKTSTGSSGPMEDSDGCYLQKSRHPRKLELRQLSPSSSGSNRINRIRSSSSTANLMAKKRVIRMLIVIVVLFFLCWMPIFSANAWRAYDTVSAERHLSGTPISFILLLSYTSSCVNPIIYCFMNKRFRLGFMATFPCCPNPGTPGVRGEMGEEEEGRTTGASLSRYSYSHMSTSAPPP

Cavia porcellus [2] = organism: Cavia porcellus; assay: Inhibition of CCK-8-stimulated amylase release; format: functional
Cavia porcellus [3] = organism: Cavia porcellus; assay: The compound was tested for the inhibition of CCK-8-stimulated amylase release; format: functional
In short: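 Amylase release was stimulated with CCK-8 at 3 × 10⁻¹⁰ M as the reference concentration, following a published procedure. Inhibition by test compounds gave IC50 values.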

IC50 [1] [nM] | Compound | IC50 (Cavia porcellus [2]) [nM] | IC50 (Cavia porcellus [3]) [nM]
390 | CCCCCN(CCCCC)C(=O)[C@@H](Cc1c[nH]c2ccccc12)NC(=O)c1ccc2cccc(O)c2n1 | < 100000 | 
880 | CCCCCN(CCCCC)C(=O)[C@@H](Cc1c[nH]c2ccccc12)NC(=O)c1cc2ccccc2cn1 | < 100000 | 
11 | CCCCCN(CCCCC)C(=O)[C@@H](Cc1c[nH]c2ccc(O)cc12)NC(=O)c1cnc2ccccc2c1 | 27 | 
 | CCCCCN(CCCCC)C(=O)[C@@H](Cc1c[nH]c2ccccc12)NC(=O)c1ccc2cc(O)ccc2c1 | 100000 | 
670 | CCCCCN(CCCCC)C(=O)[C@H](Cc1c[nH]c2ccccc12)NC(=O)c1ccc(Cl)c(Cl)c1 | > 30000 | 
190 | CCCCCN(CCCCC)C(=O)[C@@H](Cc1c[nH]c2ccccc12)NC(=O)c1ccc(Cl)c(Cl)c1 | 2500 | 
430 | CCCCCN(CCCCC)C(=O)[C@@H](Cc1c[nH]c2ccccc12)NC(=O)c1c[nH]c2ccccc12 | < 10000 | 
46 | CCCCCN(CCCCC)C(=O)[C@@H](CC1C(=O)Nc2ccccc21)NC(=O)c1cnc2ccccc2c1 (some centres not stated) | 62 | 
 | CCCCCN(CCCCC)C(=O)[C@@H](Cc1c[nH]c2ccccc12)NC(=O)c1cc2ccccc2[nH]1 | 670 | 
520 | CCCCCN(CCCCC)C(=O)[C@H](Cc1c[nH]c2ccccc12)NC(=O)c1cc2ccccc2[nH]1 | < 30000 | 
29 | CCCCCN(CCCCC)C(=O)[C@@H](Cc1c[nH]c2ccccc12)NC(=O)c1ccc2ccccc2c1 | 360 | 
810 | C[C@@H](NC(=O)[C@@H](Cc1c[nH]c2ccccc12)NC(=O)c1cnc2ccccc2c1)c1ccccc1 |  | > 10000
 | CCCCCN(CCCCC)C(=O)[C@@H](Cc1c(Sc2ccccc2[N+](=O)[O-])[nH]c2ccccc12)NC(=O)c1cnc2ccccc2c1 | < 100000 | 
 | CCCCCN(CCCCC)C(=O)[C@@H](Cc1c[nH]c2ccccc12)NC(=O)c1ccc[nH]1 | > 100000 | 
 | CCCCCN(CCCCC)C(=O)[C@H](Cc1c[nH]c2ccccc12)NC(=O)c1cnc2ccccc2c1 | < 100000 | 
 | CCCCCN(CCCCC)C(=O)[C@@H](Cc1c[nH]c2ccccc12)NC(=O)c1cnc2ccccc2c1 | 43 | 
48 | CCCCCN(CCCCC)C(=O)[C@H](Cc1c[nH]c2ccc(F)cc12)NC(=O)c1cnc2ccccc2c1 | > 100000 | 
600 | CN(Cc1ccccc1)C(=O)[C@@H](Cc1c[nH]c2ccccc12)NC(=O)c1cnc2ccccc2c1 |  | 
239 | CCCCCN(CCCCC)C(=O)[C@@H](Cc1c[nH]c2ccccc12)NC(=O)c1ccc2ncccc2c1 | < 10000 | 
155 | CCCCCN(CCCCC)C(=O)[C@@H](Cc1c[nH]c2ccccc12)NC(=O)c1cc2cc(F)ccc2[nH]1 | < 100000 | 

IC50 [1] [nM] | Compound | IC50 (Cavia porcellus [2]) [nM] | IC50 (Cavia porcellus [3]) [nM]
> 10000 | CCCCCN(CCCCC)C(=O)[C@H](Cc1c[nH]c2ccccc12)NC(=O)Nc1ccc(C)cc1 |  | 
400 | CCOC(=O)CN(Cc1ccccc1)C(=O)[C@@H](Cc1c[nH]c2ccccc12)NC(=O)c1cnc2ccccc2c1 |  | 
1100 | CCCCCN(CCCCC)C(=O)[C@@H](Cc1c[nH]c2ccccc12)NC(=O)Nc1cccc(C)c1 | > 30000 | 
 | CCCCCN(CCCCC)C(=O)C(Cc1c[nH]c2ccc(OCc3ccccc3)cc12)NC(=O)c1cnc2ccccc2c1 (configuration not stated) | < 100000 | 
 | CCCCCN(CCCCC)C(=O)[C@@H](Cc1c[nH]c2ccccc12)NC(=O)c1nccc2ccccc12 | > 100000 | 
120 | CCCCCN(CCCCC)C(=O)[C@@H](Cc1c[nH]c2ccccc12)NC(=O)c1ccc2ccccc2n1 | 1300 | 
> 1000 | CCCCCN(CCCCC)C(=O)[C@@H](Cc1c[nH]c2ccccc12)NC(=O)/C=C/c1cccnc1 | < 100000 | 
14600 | CCCCCN(CCCCC)C(=O)[C@@H](Cc1c[nH]c2ccccc12)NC(=O)c1cccnc1 | > 100000 | 
> 10000 | CCCCCN(CCCCC)C(=O)[C@H](Cc1c[nH]c2ccccc12)NC(=O)Nc1ccc(Cl)cc1 |  | 
475 | CCCCCN(CCCCC)C(=O)[C@H](Cc1c[nH]c2ccccc12)NC(=O)c1ccc(Cl)cc1 | < 30000 | 
 | CCCCCN(CCCCC)C(=O)[C@@H](Cc1c[nH]c2ccccc12)NC(=O)c1cc(O)c2cccc(O)c2n1 | 46 | 
500 | CCCCCN(CCCCC)C(=O)[C@@H](Cc1c[nH]c2ccccc12)NC(=O)c1cccc2ccccc12 | < 30000 | 
7 | CCCCCN(CCCCC)C(=O)[C@@H](CCC(=O)O)NC(=O)c1cc(O)c2cccc(O)c2n1 | 106 | 
> 100000 | O=C(N[C@@H](Cc1c[nH]c2ccccc12)C(=O)O)c1ccc(Cl)cc1 [BENZOTRIPT] |  | 
51 | CCCCCN(CCCCC)C(=O)[C@@H](Cc1c[nH]c2ccccc12)NC(=O)c1cc(O)c2ccccc2n1 | 110 | 
4200 | CCCCCN(CCCCC)C(=O)[C@@H](Cc1c[nH]c2ccccc12)NC(=O)Nc1ccc(Cl)cc1 |  | 
180 | C[C@H](NC(=O)[C@@H](Cc1c[nH]c2ccccc12)NC(=O)c1cnc2ccccc2c1)c1ccccc1 |  | 
370 | CCCCCN(CCCCC)C(=O)[C@@H](Cc1c[nH]c2ccccc12)NC(=O)c1ccc(Cl)cc1 | < 10000 | 
1500 | CCCCCN(CCCCC)C(=O)[C@H](Cc1c[nH]c2ccccc12)NC(=O)Nc1cccc(C)c1 | < 100000 | 
